The whole screen tested about 360,000 compounds, of which about 1,500 (0.42%) were called active.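 How the source made its calls: active means inhibition above a per-plate cutoff of the control wells' mean inhibition plus 3 SD (cut at about 5.5% in these data); inactive means the rest.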 What follows is part of a selection rich in actives, with near analogues and random picks from the rest.

For the assay, the system named is methionyl-tRNA synthetase (Trypanosoma brucei brucei). As to the kind of experiment: T. brucei MetRS inhibitors, primary screen, biochemical, luminescence (AID 624268).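 Further: 0% = DMSO wells median and 100% = median of wells with control inhibitor compound.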 The settings on record: purified T. brucei MetRS, ATP depletion, Kinase-Glo luminescence; at 11.9 µM; stronger effect = higher value. In a few lines: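 System: purified T. brucei MetRS enzyme / Detection: Kinase-Glo luciferase luminescence reporting remaining unconsumed ATP / Medium: HEPES buffer with MgCl2, KCl, DTT, spermine, BSA, pyrophosphatase / Replication: singlicate, one well per compound / Evaluation: percent inhibition relative to median high and low control wells / Schedule: 2 h aminoacylation at 25 °C after 15 min preincubation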
Turning to `COc1cc(/C=N\NC(=O)c2nonc2N)c(OC)cc1Br`, the inhibition is -0.27% (inactive).

Take `CCN=c1sc(C(=O)Nc2ccccc2)c(C)n1CC`: the inhibition was 0.54% (inactive). In the case of `Cc1cc(C)cc(NC(=O)CSc2ccccc2)c1` it was -0.78% (inactive); in that of `Cc1nn(C)c(Oc2ccc(Cl)cc2)c1C=O`, -0.76% (inactive). As to `Cn1nc(-c2ccc(Cl)cc2)c2cc(C(=O)NCc3ccco3)sc21`, the inhibition is 2.08% (inactive). Consider `O=C(CSCC(=O)Nc1cccc([N+](=O)[O-])c1)Nc1ccccc1`, for which the inhibition is 8.16% (active).

`CCCn1c(SCC(=O)Nc2ccc(C)c(S(=O)(=O)N3CCOCC3)c2)n[nH]c1=O`: the inhibition was -1.6% (inactive). As for `C=CCSc1nsc(NC(=O)Nc2cccc(C(C)=O)c2)n1`, the figure is -1.33% (inactive); as for `CN(C)CCn1c(=S)[nH]c2ccc(Cl)cc2c1=O`, 0.6% (inactive); as for `COc1cccc(C(CC(=O)NCCN2CCOCC2)NS(=O)(=O)c2ccc(C)cc2)c1OC` (configuration not stated), -0.3% (inactive). Consider `CCn1c(CSCc2c(Cl)cccc2Cl)n[nH]c1=S`, for which the inhibition was 0.37% (inactive).

Turning to `O=C(NCCN1CCOCC1)c1ccccc1N1C(=O)[C@@H]2Cc3c([nH]c4ccccc34)C(c3cccc(Cl)c3)N2C1=O` (some centres not stated), the inhibition was 11.4% (active). As for `COCCCNCCOCCOc1ccc(Cl)cc1Br`, the figure is 1.56% (inactive). As for `CCN1CCCC1Cn1cnc2c([nH]c3cc(OC)ccc32)c1=O` (configuration not stated), the figure is 0.01% (inactive); as for `CC(=N\NC(=O)c1cc(Br)ccc1O)/C(=N/O)C(=O)Nc1ccccc1`, 7.43% (active); as for `CCOc1ccccc1C1CC(c2ccc(Cl)cc2)Nc2nc(N)nn21` (configuration not stated), 0.5% (inactive). As for `CC(=O)Nc1ccc(NC(=O)[C@@H](NC(=O)c2cccc(C)c2)C(C)C)cc1`, the figure is -0.8% (inactive).

For `NC(=O)c1ccc(-c2csnn2)cc1`, the inhibition was -0.49% (inactive). As for `NC(=S)NN=Cc1ccc(OC(=O)COc2cc(Cl)c(Cl)cc2Cl)cn1`, the inhibition is 0.02% (inactive). As for `CCOc1ccc(C(=O)Nc2cc(Cl)ccc2-n2cncn2)cc1OC`, the figure is -0.61% (inactive); as for `CCCCCn1nnnc1C1c2ccccc2C(=O)N1Cc1ccco1` (configuration not stated), -0.27% (inactive); as for `CCN(CC)C(=O)C(=O)c1cn(CC(=O)NCc2ccc3c(c2)OCO3)c2ccccc12`, 60.8% (active).

Turning to `O=C(Cc1ccc(S(=O)(=O)N2CCOCC2)s1)NCCC(c1ccccc1)c1ccccc1`, the inhibition is -0.24% (inactive).

With `C/C(=N\Nc1nc2ccccc2[nH]1)c1cccs1`, the inhibition is 2.21% (inactive).

Regarding `O=C(COC(=O)c1ncc(Cl)c(Cl)c1Cl)NNC(=O)c1ccccc1`, the inhibition was -0.19% (inactive).

Regarding `COc1ccc(OC)c(NC(=O)C2(C)CCN2C(=O)Cc2ccccc2)c1` (configuration not stated), the inhibition was -0.17% (inactive).

In the case of `COc1cccc(CC2(CO)CCN(Cc3cnc(-c4cccc(C)c4)nc3)CC2)c1`, the inhibition was -0.01% (inactive). In the case of `O=C(Cc1ccc(S(=O)(=O)N2CCOCC2)s1)Nc1ccc(Br)c(C(F)(F)F)c1` it was 9.17% (active); in that of `Cc1cc(C(=O)OCC(=O)Nc2ccc(F)c(F)c2)c(C)o1`, 0.47% (inactive). In the case of `CCCOn1c(-n2nc(C)cc2C)nc2ccccc2c1=O` it was -0.74% (inactive). As for `COc1ccc(OC)c(NC(=O)Cn2c(=O)oc3ccccc32)c1`, the figure is -0.7% (inactive); as for `Cc1cc(C(C)(C)C)cc(S(=O)(=O)Nc2ccc(C(=O)O)cc2)c1C`, 0.3% (inactive); as for `CCSc1nsc(NC(=O)Nc2cccc(C(C)=O)c2)n1`, -0.36% (inactive). In the case of `O=C1COc2ccc(C(=O)COC(=O)C3CC(O)CN3S(=O)(=O)c3ccc(Cl)cc3)cc2N1` (configuration not stated), the inhibition is 0.64% (inactive).

As for `Cc1ccccc1OCC(=O)NNC(=O)c1ccc(-n2cncn2)c([N+](=O)[O-])c1`, the inhibition was 8.29% (active). As for `Cn1c(=O)c2c(nc(N3CCOCC3)n2CCNC2=NCCC2)n(C)c1=O`, the figure is 0.1% (inactive). As for `O=c1cnnc(Nc2ccccc2F)[nH]1`, the inhibition was 0.6% (inactive).

Consider `O=C(Nc1ccccc1)c1ccccc1Br`, for which the inhibition is 0.92% (inactive). Turning to `CCCc1nnc(NC(=O)CCC(=O)NC2CC2)s1`, the inhibition was 0.11% (inactive). In the case of `Cc1cc(C)cc(NC(=O)N(C)Cc2ccccc2)c1` it was 6.26% (active). As for `COc1ccc(C)cc1-n1nnnc1SCc1nc2ccccc2c(=O)[nH]1`, the figure is 0.31% (inactive); as for `Cc1ccc(CNC(=O)CSc2nnc3c(n2)[nH]c2ccc(F)cc23)cc1`, 15.6% (active); as for `CC(C)NC(=O)c1ccc(Sc2ccccc2)c([N+](=O)[O-])c1`, -1.54% (inactive). For `CCOC(=O)c1cccc(NC(=O)CCc2c(C)nc3ncnn3c2C)c1`, the inhibition is -0.04% (inactive). Regarding `O=c1cc(CN2CCCCCCC2)c2c(ccc3ccccc32)o1`, the inhibition was 0.63% (inactive). Turning to `CNC[C@@H]1Oc2c(NS(C)(=O)=O)cccc2C(=O)N([C@@H](C)CO)C[C@H]1C`, the inhibition is -0.2% (inactive). In the case of `COc1ccccc1OCC(=O)Nc1c2c(nn1-c1ccc(F)cc1)CS(=O)(=O)C2`, the inhibition is 0.18% (inactive). Turning to `NS(=O)(=O)c1ccc(CCNC(=O)Nc2ccc(Cl)cc2)cc1`, the inhibition is 26.5% (active). As for `CCc1nc(C)cn1S(=O)(=O)c1cc([N+](=O)[O-])ccc1Cl`, the figure is -0.04% (inactive).

Regarding `N#CC(C(=O)c1ccc(S(=O)(=O)N2CCCCCC2)cc1)c1nc2ccccc2[nH]1` (configuration not stated), the inhibition was -0.41% (inactive). Take `CCCCN1CC(C)(C)[C@H](CC(=O)Nc2ccc(Br)cc2)C1=O`: the inhibition is 0.54% (inactive). As for `Cc1ccc(S(=O)(=O)N2CCN(C(=O)c3ccc(-n4cncn4)c([N+](=O)[O-])c3)CC2)cc1`, the figure is 1.45% (inactive); as for `O=C1COc2ccc(NC(=O)N3CCN(c4ccc(F)cc4)CC3)cc2N1`, -0.82% (inactive); as for `O=c1c(-c2ccc(Cl)cc2)[n+]([O-])c2ccccc2n1OCc1nc2ccccc2[nH]1`, -0.49% (inactive).

Turning to `CC(=O)Nc1ccc(NC(=S)NC(=O)c2ccc([N+](=O)[O-])c(C)c2)cc1`, the inhibition is -0.17% (inactive). In the case of `O=C(Nc1ccc(S(=O)(=O)Nc2ncccn2)cc1)c1cncc(Br)c1`, the inhibition was 64.2% (active). As to `O=C(Nc1ccc(N2CCOCC2)cc1)c1cccc2c(-c3ccc(F)c(F)c3)coc12`, the inhibition was -0.14% (inactive). In the case of `O=C(/C=C(O)/C=C/c1ccc(O)cc1)/C=C/c1ccc(O)cc1` it was -0.28% (inactive); in that of `CC(C)OCCCNc1ncnc2c1[nH]c1ccc(F)cc12`, 85.6% (active); in that of `COc1ccc(CNC(=O)C(C)NCc2ccccc2Cl)cc1` (configuration not stated), -0.92% (inactive). On to `CC(C)C1C2=C(CC(C)(C)CC2=O)ON1c1ccccc1` (configuration not stated), for which the inhibition is 0.41% (inactive). In the case of `Cc1cc(C)cc(OCC(=O)NNC(=O)CCN2C(=O)c3ccccc3C2=O)c1` it was 0.2% (inactive); in that of `Cc1ccc(-c2nc(COC(=O)c3c(C)noc3C)cs2)cc1`, -0.6% (inactive).

As for `Brc1cnc2ccccc2c1N1CCCCC1`, the inhibition was -0.62% (inactive).

In the case of `O=S(=O)(c1ccccc1)N1CCC(c2ccccc2)CC1`, the inhibition is 0.06% (inactive).

For `C/C(=N/NC(=O)c1cc(Cl)ccc1O)C12CC3CC(CC(C3)C1)C2`, the inhibition was -0.58% (inactive).

For the compound `OC(c1ccc(Cl)cc1)c1ncc(-c2ccc(Cl)cc2)[nH]1` (configuration not stated), the inhibition is 2.49% (inactive).

Consider `CCOc1ccc(NC(=O)CC(Cc2ccc(Cl)cc2)C(=O)O)cc1` (configuration not stated), for which the inhibition is -0.95% (inactive). In the case of `CN(C(=O)CSc1nnc(Nc2ccccc2)s1)C1CCS(=O)(=O)C1` (configuration not stated), the inhibition is 6.74% (active). For `Cc1ccc(C(O)c2ncc(-c3ccccc3F)[nH]2)cc1F` (configuration not stated), the inhibition is -0.2% (inactive). In the case of `c1ccc2cc3[nH]c(CN4CCCCC4)nc3cc2c1` it was 7.35% (active); in that of `Cc1nc(-c2ccc(Cl)cc2)sc1C1(C)CC(c2ccc(Br)cc2)=NO1` (configuration not stated), 0.57% (inactive). As for `CCCCc1ccc(S(=O)(=O)NC(=O)C2(C)CCN2C(=O)c2c(C)noc2C)cc1` (configuration not stated), the figure is -0.38% (inactive); as for `O=C(NCc1ccco1)c1sc2cccc(F)c2c1Cl`, -1.04% (inactive). As for `Clc1ccccc1SCc1nc2ccccc2[nH]1`, the figure is 7.72% (active); as for `CCCCc1nnc(NC(=O)CS(=O)(=O)Cc2ccccc2)s1`, -0.35% (inactive). On to `Cn1nc(C(F)(F)F)c(-c2ccc(F)cc2)c1NC(=O)CSCC(=O)O`, for which the inhibition is -1.21% (inactive). `O=C(CN1C(=O)CC(c2ccccc2)S(=O)(=O)c2ccccc21)NC1CCCC1` (configuration not stated): the inhibition is -0.4% (inactive). As to `COc1ccc(-n2c(SCC(=O)NCc3cccs3)nnc2-c2ccoc2C)cc1`, the inhibition is -0.5% (inactive).

As for `COc1ccc(CCOC(=O)CNC(=O)c2ccc(Cl)cc2Cl)cc1`, the inhibition was 0.12% (inactive). In the case of `COc1ccc(-n2c(SCC(=O)NCc3ccco3)nnc2-c2c[nH]c3ccccc23)cc1` it was 6.44% (active). In the case of `Brc1ccc(-c2nn[nH]n2)cc1` it was 0.2% (inactive); in that of `O=C(ON=C1CCN(S(=O)(=O)c2ccccc2)CC1)c1ccc(Cl)cc1`, -0.24% (inactive); in that of `Cc1ccc2[nH]cc(CCCN3C(=O)c4ccccc4C3=O)c2c1`, -0.1% (inactive). As for `Cc1ccc(CCCOC(=O)C[N+]2(C)CCCC2)cc1`, the figure is -0.15% (inactive); as for `O=C(NNS(=O)(=O)c1ccc(F)cc1)C1CCCCC1`, -0.24% (inactive); as for `CCCCN(C)Cc1c(C)[nH]c2ccc(Cl)cc2c1=O`, 47% (active). With `CCOc1ccc2c(c1)c(=O)c(S(=O)(=O)c1ccc(C)cc1)cn2CC`, the inhibition is -0.11% (inactive).

For `COc1cccc(NC(=O)N2CCC(NC(=O)C(Cc3cccc(C)c3)NC(C)=O)CC2)c1` (configuration not stated), the inhibition is -0.33% (inactive). As for `CC(C)NC(=O)CSc1ccccc1C(=O)NCc1ccc2c(c1)OCO2`, the figure is -0.69% (inactive). As for `NC(=O)CC[C@@H]1NC(=O)[C@@H]2CCCN2C(=O)c2cc([N+](=O)[O-])cc(F)c2NCCC[C@@H](C(N)=O)NC1=O`, the figure is -0.23% (inactive). In the case of `S=c1[nH]nc(CSCc2ccc(Cl)cc2Cl)n1-c1ccccc1` it was 6.2% (active).

These data come from PubChem BioAssay AID624268 (The Scripps Research Institute Molecular Screening Center, 2012).
